pIC50: −log10 of the molar value.
Assays:
[1] = Cytotoxicity against human HepG2(2.2.15) cells; assay type: cell-based
In short: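 The CC50, the concentration causing 50% cytotoxicity, was determined in Hep G2.2.15 cells. Values are the mean of two independent experiments.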

Hepatitis B virus [2] = experiment: Antiviral activity against Hepatitis B virus-infected human HepG2(2.2.15) cells assessed as inhibition of HBsAg secretion; assay type: functional, organism-based
In short: (§1)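 Secretion of HBsAg and HBeAg by the HBV-producing Hep G2.2.15 line was measured after compound treatment. IC50 is the concentration giving 50% inhibition of antigen secretion. Lamivudine (3TC) served as the positive control. Values are the mean of two independent experiments.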

Hepatitis B virus [3] = experiment: Antiviral activity against Hepatitis B virus-infected human HepG2(2.2.15) cells assessed as inhibition of HBeAg secretion; assay type: functional, organism-based; in short: as §1
[4] = Selectivity index, ratio of CC50 for human HepG2(2.2.15) cells to IC50 for Hepatitis B virus-infected human HepG2(2.2.15) cells assessed as inhibition of HBsAg secretion; assay type: functional
In short: (§2)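 SI was calculated as CC50/IC50 from Hep G2.2.15 cytotoxicity and from inhibition of HBeAg or HBsAg secretion. The underlying values are means of two independent experiments.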

[5] = Selectivity index, ratio of CC50 for human HepG2(2.2.15) cells to IC50 for Hepatitis B virus-infected human HepG2(2.2.15) cells assessed as inhibition of HBeAg secretion; assay type: functional; in short: as §2

Row | pIC50 (Hepatitis B virus [2]) | pIC50 (Hepatitis B virus [3]) | SMILES | CC50 [1] | Ratio CC50/IC50 [4] | Ratio CC50/IC50 [5]
1 | < 2.43 | < 2.43 | CC(CC(=O)O)(CC(=O)O)OC[C@H]1O[C@@H](OC/C=C/c2ccccc2)[C@H](O)[C@@H](O)[C@@H]1O [LONGUMOSIDE B] | > 3750 µM |  | 
2 | 2.57 | < 2.57 | COc1cc(CC/C=C/C(=O)N2CCCCC2)ccc1O | > 2700 µM |  | 
3 | < 2.35 | < 2.35 | CC(C)CNC(=O)/C=C/C=C/c1ccc2c(c1)OCO2 [PIPERLONGUMININE] | 320 µM |  | 
4 | 3.82 | 3.85 | O=C(/C=C/C=C/c1ccc2c(c1)OCO2)N1CCCCC1 [PIPERINE] | 2350 µM | 15.7 | 16.8
5 | 3.24 | 2.97 | CCCCCCCCCCCCCCC/C=C/C=C/C(=O)NCC(C)C | 1580 µM | 2.7 | 1.5
6 | 3.96 | 3.96 | O=C(/C=C/CCCC[C@@H](O)[C@H](O)c1ccc2c(c1)OCO2)N1CCCCC1 (relative stereo) | 210 µM | 1.9 | 1.9
7 | 3.89 | 3.80 | O=C(/C=C/CCCC[C@H](O)[C@H](O)c1ccc2c(c1)OCO2)N1CCCCC1 (relative stereo) | 320 µM | 2.5 | 2
8 | < 1.85 | < 1.85 | O=C1C=CCCN1 [5,6-DIHYDRO-2(1H)-PYRIDINONE] | 9900 µM |  | 
9 | < 2.91 | < 2.91 | O=C1NCC[C@H](O)[C@H]1O | > 1220 µM |  | 

Row | SMILES | pIC50 (Hepatitis B virus [2]) | pIC50 (Hepatitis B virus [3]) | CC50 [1] | Ratio CC50/IC50 [4] | Ratio CC50/IC50 [5]
10 | CC(C)CNC(=O)/C=C/C=C/CCCCCC/C=C/c1ccc2c(c1)OCO2 [GUINEENSINE] | > 4.30 | > 4.30 | 150 µM | >3 | >3
11 | Nc1ccn([C@@H]2CS[C@H](CO)O2)c(=O)n1 [LAMIVUDINE] | 1.54 | 1.52 |  | 1.1 | 1
